# T cruzi intra: intracellular Trypanosoma cruzi inhibition; intracellular Trypanosoma cruzi in host cells, plate reader; activity score (inhibition), % at 5.01 µM; 4.9% of 22,000 active; AID 651903; in the data active means activity score above about 55%; inconclusive means no clear call, values can overlap the other calls;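 further: parasites and compound incubated about four days before reading; 0% = median of neutral control wells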
# A1 apoptosis 2: blocks A1, raising caspase activity | MEF A1-2A-BIM cells, caspase-Glo luminescence, 3 h; percent of clofoctol response, DMSO zero | caspase activation, % (test concentration not listed) | 24,000 tested, under 10 active; in the data active means caspase activation above about 5.9%; inconclusive means no clear call, values can overlap the other calls; inactive means below about 2.2%
#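 System: mouse embryonic fibroblasts co-expressing A1 and BIM (A1-2A-BIM), primed for A1 dependence; amount: 2500 cells/well; doses: 50 nL pinned compound; schedule: cells settled overnight, compound exposure 3 h at 37 °C, 5% CO2; detection: Caspase-Glo 3/7 luminescence, 1 h at room temperature; read-out: Caspase-3/7 activation, seen as rise in luminescence signal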
# INS-1E rescue: INS-1E beta cell protection from cytokine death; 0.1% of 20,000 active; protection from cytokine-induced ATP loss, % at 10 µM; INS-1E cytokine-induced death, ATP luminescence, 48 h; normalised: neutral wells 0, positive control 100;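 active means mean replicate protection from cytokine-induced ATP loss at least 50% and at least 75% of replicates each reaching 50%; inconclusive means meets only one of the two criteria, mean or replicate share; inactive means fails both the mean and replicate share criteria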
#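 Material: INS-1E rat cells; Quantity: 8000 cells/well; Buffer or medium: phenol-red-free RPMI with 5% fetal bovine serum; Probe or stimulus: cytokine cocktail of IFN-γ, TNF-α and IL-1β; Compound dosing: single test concentration per compound, delivered by pin transfer; Incubation: 48 h co-treatment, 10 min post-lysis read; Signal: CellTiter-Glo luminescence.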
# An asterisk follows results filed as active; ? = inconclusive; / = no result shown. Shown is part of a subset that was picked to be rich in hits.
SMILES,T cruzi intra,A1 apoptosis 2,INS-1E rescue
COc1ccc([Si](C)(C)[C@@H]2[C@@H](CCn3cc(CCO)nn3)O[C@]3(C(=O)N(c4ccccc4)c4ccccc43)[C@H]2C)cc1,/,12.2*,/
Cc1ccc(S(=O)(=O)Nc2ccc3c(c2)C(=O)N([C@H](C)CO)C[C@H](C)[C@H](CN(C)S(=O)(=O)c2ccc(Cl)cc2)O3)cc1,47.4*,/,/
COc1ccc(NC(=O)Nc2cccc3c2O[C@H](CN(C)S(=O)(=O)c2ccc(OC)cc2)[C@@H](C)CN([C@H](C)CO)C3=O)cc1,-10.9,0.1,2.4
O=C(N/N=C/c1ccc2ccccc2n1)c1ccccc1O,-0.8,/,-15.3
Cc1noc(C)c1S(=O)(=O)Nc1cccc2c1O[C@@H](CN(C)S(=O)(=O)c1ccccc1)[C@@H](C)CN([C@H](C)CO)C2=O,-19.1,-1.3,10.2
COc1ccc(S(=O)(=O)Nc2ccc3c(c2)C(=O)N([C@H](C)CO)C[C@@H](C)[C@H](CN(C)Cc2ccc(C(F)(F)F)cc2)O3)cc1,5.1,-0.3,/
C[C@@H]1CN([C@H](C)CO)C(=O)c2cccc(NC(=O)c3nc4ccccc4s3)c2O[C@@H]1CN(C)C(=O)Nc1ccc(C(F)(F)F)cc1,-25.9,/,-66.6
C[C@H]1CN([C@@H](C)CO)C(=O)c2cccc(NC(=O)CCCCCC(=O)Nc3ccccc3N)c2O[C@H]1CN(C)Cc1ccc(-c2ccccc2)cc1,67.9*,1.2,-5.4
C[C@H]1CN([C@@H](C)CO)C(=O)Cc2cc(NS(=O)(=O)c3ccc(F)cc3)ccc2O[C@@H]1CN(C)Cc1ccc(C(F)(F)F)cc1,61.3*,/,-17.2
COc1ccc(CN(C)C[C@H]2Oc3c(NC(=O)c4ccncc4)cccc3C(=O)N([C@@H](C)CO)C[C@@H]2C)cc1,82.5*,-1.7,-2.2
C[C@@H]1CCCCO[C@H](CN(C)C(=O)NC2CCCCC2)[C@H](C)CN([C@H](C)CO)C(=O)c2cc(NC(=O)Cc3ccccc3)ccc2O1,/,-0.8,/
C[C@@H]1CN([C@@H](C)CO)C(=O)c2cccc(NC(=O)CCCCCC(=O)Nc3ccccc3N)c2O[C@H]1CN(C)S(=O)(=O)c1ccc(F)cc1,-6.2,/,-14.5
C[C@@H]1CCCCO[C@@H](CN(C)Cc2ccc(Cl)c(Cl)c2)[C@H](C)CN([C@H](C)CO)C(=O)c2cc(NC(=O)Cc3ccccc3)ccc2O1,/,-0.2,/
COc1cc2c(cc1O)C(c1cccs1)N(Cc1cccc(OC(F)(F)F)c1)CC2 (stereo not given),/,-0.2,/
O=C(CCCCCC(=O)Nc1ccccc1O)N=NC=C1C=CN(O)C=C1,/,-0.6,/
C[C@@H]1CN([C@H](C)CO)C(=O)Cc2cc(NS(=O)(=O)c3ccc(Cl)cc3)ccc2O[C@H]1CN(C)S(=O)(=O)c1ccc(F)cc1,-6.0,-0.3,10.1
Cc1cc(C(=O)Nc2cccc3c2O[C@H](CN(C)Cc2ccc(C(=O)Nc4ccccc4N)cc2)[C@H](C)CN([C@H](C)CO)C3=O)n(C)n1,63.4*,-1.2,0.0
C[C@H]1CN([C@@H](C)CO)C(=O)Cc2cc(NC(=O)Nc3cccc4ccccc34)ccc2O[C@H]1CN(C)Cc1ccccc1,68.8*,0.3,-19.5
C[C@H](CO)N1C[C@H](C)[C@@H](CN(C)Cc2ccc3c(c2)OCO3)Oc2ccc(NS(=O)(=O)c3ccc(F)cc3)cc2C1=O,59.0*,-1.0,3.2
C[C@@H]1CN([C@H](C)CO)C(=O)Cc2cc(NC(=O)Cc3cn(C)c4ccccc34)ccc2O[C@H]1CN(C)CC1CCCCC1,59.8*,0.2,-0.9
C[C@@H]1CN([C@H](C)CO)C(=O)Cc2cc(NC(=O)Nc3ccc4c(c3)OCO4)ccc2O[C@H]1CN(C)Cc1ccc(C(=O)Nc2ccccc2N)cc1,/,-0.5,/
CC(C)(C)OC(=O)NC1(/C=N/NC(=O)c2ccccn2)CCCC1,-10.2,/,10.6
C=CCN1C(=S)N[C@@H]2c3ccccc3O[C@@]1(C)[C@@H]2CO,/,1.2,/
CC(=O)n1cc([C@H]2C=C(C(=O)N3CCN(C)CC3)O[C@@H](OCc3ccc(CO)cc3)C2)c2ccccc21,/,0.3,/
C[C@H](CO)N1C[C@H](C)[C@H](CN(C)Cc2ccc(-c3ccccc3)cc2)Oc2ccc(NC(=O)Nc3ccc(C(F)(F)F)cc3)cc2C1=O,40.9,-0.2,/

# Bioassay records (PubChem)
